# Only some compounds are listed: those with a hit (about 1.6% of all), similar ones and a draw of the others.
# NR2E3 ag-1 = NR2E3 (human) agonism; inhibition of corepressor binding, % at 4.78 µM; GST-NR2E3/biotin-RetCOR TR-FRET, 1536-well; 320,000 compounds, 0.12% hits; Q9Y5X4;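 active = percent inhibition above the cutoff of mean plus 3 SD of all tested compounds, set per screening campaign, cut at about 20% in these data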;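 note: 0% = DMSO wells and 100% = biotin wells as full block of FRET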
#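 Test system: GST-NR2E3 and biotin-RetCOR proteins | Quantity: 1.35 nM GST-tagged NR2E3 final | Medium: Tris pH 7.5 | Also added: 7 nM biotin-RetCOR | Dosing: Compound at 4.8 µM, single dose | Timing: 5 h at 4 °C | Detection: Time-resolved FRET | Read-out basis: Percent inhibition | Benchmarks: Biotin wells as high control, 0.6% DMSO wells as low control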
# NR2E3 ag-2 = activates human NR2E3 receptor; Q9Y5X4; CHO-S Gal4-NCOR/VP16-NR2E3 two-hybrid, luciferase; inhibition of corepressor binding, % at 3.98 µM; 360,000 compounds, 0.35% hits; AID 602229;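 active = inhibition above the mean of all tested compounds plus 3 SD, cut at about 70% in these data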;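 note: 0% = DMSO with NR2E3 transfected cells and 100% = cells lacking NR2E3 construct; higher means lower luciferase signal from less NR2E3 corepressor binding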
# NR1D1 modulator = Rev-erb alpha (human) modulation | Rev-erbα–FITC-DNA binding, fluorescence polarization, 90 min | activity, % at 10 µM | 370,000 compounds, 0.79% hits;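 active = activity above about 14%, limit read from the data; passing the limit was not always enough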;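 note: 0% = DMSO wells with 35 nM protein and 100% = DMSO wells with 750 nM protein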
# PG9 Ab binder = binds the HIV-1 gp120 antibody PG9; TR-FRET gp120-PG9 antibody binding; inhibition, % at 6.7 µM; 360,000 compounds, 0.43% hits; AID 624416; in the data active = inhibition above about 8.5%
# VLA-4 inh = inhibition in a human VLA-4 binding assay; VLA-4 expressing cells, ligand binding flow cytometry; AID 2557; 330,000 compounds, 0.2% hits; inhibition, % (about 7 µM as worked out from the volumes in the protocol); in the data active = inhibition above about 50%
# Target sequence (P13612 whole entry, looked up): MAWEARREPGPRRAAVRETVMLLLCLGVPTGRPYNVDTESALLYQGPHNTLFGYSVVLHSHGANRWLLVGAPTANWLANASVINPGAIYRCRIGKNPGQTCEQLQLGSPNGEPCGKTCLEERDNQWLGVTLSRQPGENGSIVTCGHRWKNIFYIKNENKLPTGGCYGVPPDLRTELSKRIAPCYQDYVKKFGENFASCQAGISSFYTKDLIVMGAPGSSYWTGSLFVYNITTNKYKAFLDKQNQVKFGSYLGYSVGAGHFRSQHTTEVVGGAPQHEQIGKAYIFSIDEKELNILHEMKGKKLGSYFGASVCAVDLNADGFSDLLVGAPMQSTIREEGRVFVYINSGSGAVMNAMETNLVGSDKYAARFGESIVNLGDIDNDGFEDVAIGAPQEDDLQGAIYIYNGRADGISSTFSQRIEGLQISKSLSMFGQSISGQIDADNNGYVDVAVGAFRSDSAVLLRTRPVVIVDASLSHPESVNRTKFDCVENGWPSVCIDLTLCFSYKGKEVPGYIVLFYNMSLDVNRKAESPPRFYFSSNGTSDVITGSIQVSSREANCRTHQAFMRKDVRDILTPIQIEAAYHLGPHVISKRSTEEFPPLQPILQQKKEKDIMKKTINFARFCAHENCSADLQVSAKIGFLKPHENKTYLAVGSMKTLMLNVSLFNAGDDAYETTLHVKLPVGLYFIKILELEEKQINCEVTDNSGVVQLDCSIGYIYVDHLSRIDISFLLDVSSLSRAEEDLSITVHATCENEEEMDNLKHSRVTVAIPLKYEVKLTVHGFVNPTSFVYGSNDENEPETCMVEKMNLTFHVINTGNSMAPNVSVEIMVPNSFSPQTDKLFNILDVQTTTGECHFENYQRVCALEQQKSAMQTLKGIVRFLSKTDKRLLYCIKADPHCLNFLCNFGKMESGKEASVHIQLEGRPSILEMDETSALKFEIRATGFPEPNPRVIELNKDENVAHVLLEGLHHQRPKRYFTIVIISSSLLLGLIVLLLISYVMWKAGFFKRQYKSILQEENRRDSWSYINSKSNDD
# NR2E3 ag confirm = confirmation of human NR2E3 agonists. shares compounds with NR2E3 ag-2. CHO-S mammalian two-hybrid NR2E3-NCOR, luciferase luminescence. inhibition, % at 3.98 µM. 2,300 compounds, 51% hits. AID 624378;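 active = average inhibition above a cutoff equal to the mean inhibition of all tested compounds plus one SD, cut at about 70% in these data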;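 note: 0% = DMSO in NR2E3 cells and 100% = DMSO in cells lacking NR2E3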
# GAL4-VP16 luc = GAL4-VP16 reporter inhibition in NR2E3 agonist counterscreen; CHO-S GAL4-VP16 luciferase reporter, luminescence; 2,300 compounds, 29% hits; shares compounds with NR2E3 ag-2; inhibition, % at 3.98 µM;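 active = mean inhibition above a cutoff equal to the average over all tested compounds plus one standard deviation, cut at about 70% in these data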;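 note: luciferase from a UAS reporter driven by GAL4-VP16 transactivation; 0% = DMSO with VP16-transfected cells and 100% = DMSO with cells lacking VP16; higher means less reporter light so more repression of VP16 activity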
# * hit, by the source's call; i = inactive; / = no result given.
SMILES,NR2E3 ag-1,NR2E3 ag-2,NR1D1 modulator,PG9 Ab binder,VLA-4 inh,NR2E3 ag confirm,GAL4-VP16 luc
O=C(NCCc1ccccc1)c1ccc2c(c1)OCCCO2,1,87*,-1,-2,5,66,57
COc1cc(CCCN2C(=O)C(=O)NC[C@H]2Cc2cccc3ccccc23)cc(OC)c1OC,1,22,5,-1,-8,/,/
CCOC(=O)c1cc(C)nc(SC)c1C#N,4,-34,-1,-1,9,/,/
Clc1ccc([C@H]2OC[C@@]3(CNCc4ccccc4)CS[C@H](c4ccc(Cl)cc4)N23)cc1,/,/,-5,/,/,/,/
Cc1ccccc1OCCCCc1c(C)n[nH]c1C,2,71*,5,-1,-7,91*,60
Cc1ccc(Nc2c(-c3ccccn3)nc3cc(C)ccn23)cc1,2,68,4,-4,2,99*,87*
Cc1ccc(C(=O)OCC(=O)c2c[nH]c3ccccc23)cc1,0,-38,-4,1,-2,/,/
O=S1(=O)c2cccc3cccc(c23)N1Cc1nnc(-c2ccccc2Br)o1,-6,69,3,-4,-5,87*,72*
CCC(C)Oc1cc(-c2ccnc(Nc3cccc(Cl)c3)n2)ccn1 (centres undefined),1,57,-2,-1,15,94*,41
COc1cc(N(C)C)ccc1C=c1c2ccccc2n2c1cc(-c1ccccc1)[n+]2C,/,87*,-12,-17,/,91*,65
CCN(CC)C(=O)c1oc2ccc(S(=O)(=O)N3CC(C)CC(C)C3)cc2c1C (centres undefined),3,93*,6,-2,-2,91*,72*
CCOCCOC(=O)c1[nH]c2c(c1C)C(=O)CC(c1ccccc1)C2 (centres undefined),1,23,2,-1,5,/,/
Cc1cnc(NC(=O)CCCc2nc3ccccc3s2)s1,8,109*,-3,2,-10,98*,23
O=C(c1ccco1)N1CCN(Cc2cc(=O)c(OCc3ccc([N+](=O)[O-])cc3)co2)CC1,0,-43,0,0,13,/,/
Cn1cccc1C(=O)N1CCN(S(=O)(=O)c2ccc(Br)s2)CC1,/,/,-4,/,/,/,/
CCc1c(C)nc(SCC(=O)c2cccs2)c(C#N)c1C,-3,-242,3,-3,14,/,/
N#C/C(=N\Nc1cccc(C(F)(F)F)c1)C(=O)c1ccsc1,-2,80*,6,-1,-5,98*,59
C[C@H]1[C@@H](OC(=O)Nc2ccccc2Cl)CC[C@@]23CCCN2C(=O)CCC[C@@H]13,/,/,3,/,/,/,/
CCOc1ccc(S(=O)(=O)NCc2ccccc2Cl)cc1C(N)=O,0,0,5,0,15,/,/
O=C(O)c1cccc(-n2c(/C=C/c3ccccc3)nc3ccccc3c2=O)c1,-1,18,4,-1,i,/,/
Nc1nc2ccccc2cc1C(=O)NCCCCc1ccccc1,/,96*,/,/,/,97*,90*
COc1ccccc1CN1CC(C(=O)NCc2cc(F)ccc2C)CCC1=O (centres undefined),/,-39,5,0,/,/,/
CSc1ccc(C(=O)C2CCCN(C(=O)CCn3cncn3)C2)cc1 (centres undefined),0,6,0,-1,-5,/,/
COc1cccc(C2CC(=O)Nc3cc(C)c(C)cc32)c1 (centres undefined),/,-40,5,0,/,/,/
NC(=S)NN=Cc1nccc2c(C(F)(F)F)cccc12,/,65,-11,-3,/,-10,21
SMILES,NR2E3 ag-1,NR2E3 ag-2,NR1D1 modulator,PG9 Ab binder,VLA-4 inh,NR2E3 ag confirm,GAL4-VP16 luc
COc1ccc2oc(C(=O)Nc3cccc(S(=O)(=O)N4CCOCC4)c3)c(C)c2c1,/,-21,6,0,/,/,/
COc1ccccc1CCNC(=O)CSc1ccc(-c2cccs2)nn1,0,-9,9,1,7,/,/
CCOC(=O)c1c(C)[nH]c(C(=O)COC(=O)c2[nH]c(C)c(C(C)=O)c2C)c1C,-3,-11,7,1,-20,/,/
COC1=CC(=O)c2nc(Cl)ccc2C1=O,/,64,-2,0,/,36,33
O=C(O)CNS(=O)(=O)c1ccc(Br)s1,-3,-19,-3,-2,35,/,/
CCC(C(=O)NCCC(C)C)n1ccc2cc(S(=O)(=O)N3CCCCC3)ccc21 (centres undefined),-1,60,/,/,-4,49,47
O=c1ccc(-c2ccc(S(=O)(=O)N3CCCCC3)o2)n[nH]1,-1,-5,-5,0,0,/,/
Oc1c(Cl)cc(Cl)cc1Sc1cc(Cl)cc(Cl)c1O,3,/,0,/,9,/,/
CC(C)CCCCCCCCCCCCC(=O)NCC(=O)NC1C(C)OC(Nc2ncnc3nc[nH]c23)C(O)C1O (centres undefined),/,72*,-4,-1,/,98*,97*
Cc1cc(C(=O)O[C@H]2CCC[C@]3(C(=O)N(Cc4ccccc4)c4ccccc43)[C@H]2NC(=O)CCc2ccccc2)no1,/,/,-5,/,/,/,/
O=C(NCc1cccnc1)/C(=C\c1ccc(-c2ccc(Cl)c(Cl)c2)o1)S(=O)(=O)c1ccccc1,1,92*,-6,-2,9,99*,36
COCCn1c(C)cc(C(=O)COc2ccc(C)nc2[N+](=O)[O-])c1C,0,63,1,-3,-4,77*,44
COc1cccc(C(=O)N/N=c2\sc3ccccc3n2C)c1,1,7,-6,-2,37,/,/
C[N+](C)(C)CCOP(=O)([O-])OP(=O)(O)OC[C@H]1OC(n2ccc(N)nc2=O)[C@H](O)[C@@H]1O (some centres undefined),/,/,2,/,/,/,/
Fc1ccc(C(CCCn2nnc(-c3cccnc3)n2)c2ccc(F)cc2)cc1,0,52,-4,0,-8,55,51
COC(=O)[C@]12C[C@H](CC(=O)NCCCN3CCCC3=O)C(=O)N(CCC3=CCCCC3)C1=C[C@H](C(C)C)O[C@@H]2C1CC1,/,/,1,/,/,/,/
CCN(CC)c1ccc(-c2nn3c(-c4ccccc4OC)nnc3s2)cc1,1,57,/,/,23,-38,8
O=C1C=CC2(O[C@H](c3ccccc3)[C@@H](c3ccccc3)O2)[C@H](Sc2ccccc2O)C1,/,68,0,-1,/,92*,49
Cc1nc(NC(=O)c2ccco2)sc1C(=O)Nc1ccc(Br)cc1,7,54,/,/,27,64,22
O=S1(=O)c2ccc(N3CC[C@H](O)C3)cc2OCCCN1C1CC1,/,/,7,/,/,/,/
COC(=O)[C@]12C[C@H](CC(=O)NCCc3ccccc3OC)C(=O)N(CCc3ccc(OC)c(OC)c3)C1=C[C@H](C1CCCC1)O[C@@H]2C,/,/,8,/,/,/,/
